Shown are actives, neighbours in structure and some others; about 1.4% of the full set was active somewhere.
Diaphorase act = diaphorase activation or chemical reduction counter-screen; activation factor at 20 µM; AID 1229; hit rate 0.005% among 190,000; Diaphorase/resazurin coupled assay, resorufin fluorescence, 16 min; hits give high values; 1 = vehicle wells, 0 = NADH-free wells;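 active means diaphorase activity raised at least twofold by the compound at 20 µM; inactive means activation factor below 2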
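Assay system: Purified diaphorase enzyme from Clostridium kluyveri | Amount: Enzyme 0.07 U/mL final | Dosing: Compound 20 µM once, DMSO 1% | Timing: 16 min reaction at room temperature | Detection: Fluorescence, excitation 544 nm and emission 590 nm | Evaluation: Higher resorufin formation from activation or reduction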
HKDC1 inh = HKDC1 (human) hexokinase inhibition; Q2TB90; recombinant HKDC1, G6PDH/diaphorase resazurin coupled fluorescence; inhibition, % at 20 µM; hit rate 0.16% among 340,000;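 active means inhibition above about 35% when tested at 20 µM, limit read from the data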
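Test system: HK5 enzyme. Quantity: 5 µg/mL HK5 final. Reagent: glucose and ATP substrates. Schedule: 90 min reaction incubation at room temperature, dark. Technique: resazurin-to-resorufin fluorescence via G6PDH and diaphorase coupling, 525/613 nm. Control set: DMSO wells with and without enzyme mix.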
ATG4B inh = blocks human ATG4B protease cleavage of LC3 substrate; ATG4B cleavage of LC3-PLA2, NBD-HPC fluorescence, 1 h; AID 504462; inhibition, % at 8.33 µM; Q9Y4P1; hit rate 0.51% among 340,000; in the data active means inhibition above about 40%
Target sequence (Q9Y4P1 whole entry, looked up): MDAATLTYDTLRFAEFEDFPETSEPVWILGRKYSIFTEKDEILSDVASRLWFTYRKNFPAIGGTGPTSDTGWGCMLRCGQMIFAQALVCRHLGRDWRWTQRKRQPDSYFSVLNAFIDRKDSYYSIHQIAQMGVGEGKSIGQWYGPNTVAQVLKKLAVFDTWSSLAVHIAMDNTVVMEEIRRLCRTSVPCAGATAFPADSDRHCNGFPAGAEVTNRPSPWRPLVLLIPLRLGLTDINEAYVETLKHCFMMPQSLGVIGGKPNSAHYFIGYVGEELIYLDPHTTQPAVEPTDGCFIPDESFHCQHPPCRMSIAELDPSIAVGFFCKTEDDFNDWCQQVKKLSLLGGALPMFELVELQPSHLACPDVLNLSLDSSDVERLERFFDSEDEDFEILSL
Diaphorase inh = diaphorase inhibition or chemical oxidation counter-screen | diaphorase resazurin-to-resorufin fluorescence, NADH, 16 min; bacterial (C. kluyveri) enzyme, not human | inhibition, % at 20 µM | hit rate 0.69% among 190,000;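 active means primary screen inhibition at 20 µM above a set limit, cut at about 50% in these data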
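System: Diaphorase enzyme from Clostridium kluyveri | Amount: Enzyme working solution with 0.14 U/mL diaphorase | Benchmarks: No-NADH positive control and DMSO neutral control | Signal: Fluorescence of resorufin formed from resazurin, Ex 544/Em 590 nm | Schedule: 16-min room-temperature incubation before reading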
CTSL1 counter = counter-screen for PFM18AAP inhibitors: inhibitors of F. hepatica cathepsin L1. AID 1906. inhibition, % at 5.96 µM. hit rate 0.49% among 300,000. recombinant F. hepatica cathepsin L1, Z-Leu-Arg-MCA fluorescence;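 active means inhibition above the mean of all tested compounds plus 3 SD, set per screening campaign, cut at about 17% in these data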
Of the large screens only hits and unclear results are named; the others gave an inactive call.

COc1ccccc1CNC(=O)[C@@H](NC(=O)C1CCN(C(=O)[C@@H]2CCCN2C(=O)OC(C)(C)C)CC1)C(C)C	none (no result: Diaphorase act, Diaphorase inh)
CCOc1ccc(N(CC(=O)N2CCCCCC2)S(=O)(=O)c2ccc(F)cc2)cc1	none (no result: Diaphorase act, Diaphorase inh)
CC(=O)c1ccc(NC(=O)CN2C(=O)NC3(CCc4ccccc43)C2=O)cc1 (stereo not given)	none (no result: Diaphorase act, Diaphorase inh, CTSL1 counter)
Cc1ccc(N(O)C(=O)NCCCCNC(=O)N(O)c2ccc(C)cc2)cc1	none (no result: Diaphorase act, Diaphorase inh)
COC(=O)Cn1ncc(N(C)Cc2ccccc2)c(Cl)c1=O	none (no result: Diaphorase act, Diaphorase inh)
Cc1cc(OCC(=O)NCCCN2CCCC2=O)c2c(C)c(C)c(=O)oc2c1	none (no result: Diaphorase act, Diaphorase inh)
Cc1nc2c(C(=O)NCCc3ccccc3)c[nH]n2c(=O)c1Cl	Diaphorase inh 79.2
O=C(/C=C(\O)c1ccccc1)C(=O)NNC(=O)c1ccccc1	none (no result: Diaphorase act, Diaphorase inh)
CCOC(=O)c1c2c(n(Cc3ccccc3)c1C)C(=O)C(=O)c1ccccc1-2	none (no result: Diaphorase act, Diaphorase inh, CTSL1 counter)
CCCCC(=O)NC(=S)NNS(=O)(=O)c1ccccc1	none
NCCCCCc1nnc(SCC(=O)Nc2cccc(Cl)c2)o1	CTSL1 counter 16.9
O=C(c1ccco1)N1CCN(Cc2nnnn2C2CCCCC2)CC1	none (no result: Diaphorase act, Diaphorase inh)
CC1CCCC(C)N1c1ccc(S(=O)(=O)N2CCOCC2)cc1Cl (stereo not given)	none (no result: Diaphorase act, Diaphorase inh)
O=C(/C=C(\O)c1ccc(Cl)cc1)C(=O)NNC(=O)C(O)(c1ccccc1)c1ccccc1	ATG4B inh 42.1
COc1ccc(C(=O)NC(=S)NNC(=O)c2cnccn2)cc1	Diaphorase inh 64.6
Cc1ccc2oc(-c3cccc(NC(=O)c4ccc(Br)o4)c3C)nc2c1	none
CCN(Cc1ccncc1)C(=O)c1cc(COc2ccc(OC)cc2Cl)on1	none (no result: Diaphorase act, Diaphorase inh)
Cc1ccc(-c2nc3c(c(=O)c4ccccc4n3C)c(=O)n2-c2ccccc2)cc1	Diaphorase inh 52.9
CCOc1ccc(C(C(=O)NC(C)(C)C)N(CCOC)C(=O)CCC(=O)Nc2ccccn2)cc1 (stereo not given)	none (no result: Diaphorase act, Diaphorase inh)
O=C(CNC(=O)c1ccccc1)OCC(=O)N1c2ccccc2Sc2ccccc21	CTSL1 counter 34.1
CC1=Nc2ccccc2/C1=C/c1nc(-c2ccc(C)s2)oc1O	CTSL1 counter 25.5
Cc1cc(C)nc(NC(=O)/C=C/c2ccc(Cl)cc2Cl)c1	CTSL1 counter 19.1
O=C(COC(=O)CNC(=O)c1ccccc1Cl)Nc1ncc(C(F)(F)F)cc1Cl	CTSL1 counter 20.8
CSc1nc(-c2ccccc2)[nH]c(=S)c1C(C)=O	Diaphorase inh 73.2
COc1cc(C(=O)NC(=S)NNC(=O)c2cnccn2)cc(OC)c1OC	Diaphorase inh 51.1
Cc1ccc(NC(=O)CN2C(=O)S/C(=C/c3ccc(O)c([N+](=O)[O-])c3)C2=O)cc1C	Diaphorase inh 92.2 (no result: CTSL1 counter)
CC(=O)c1coc2c1cc(O)c1ccccc12	none
CC1(C)CCC[C@@]2(C)CC=C(C(=O)O)[C@@H]3C[C@]312	none (no result: Diaphorase act, Diaphorase inh)
CCCCCCCCCCC[C@@H](C[C@@H]1OC(=O)[C@H]1CCCCCC)OC(=O)[C@H](CC(C)C)NC=O	CTSL1 counter 21.4
OCC[C@@H]1C[C@@H](O)[C@H](O)[C@@]2(OCCc3ccccc32)O1	none (no result: Diaphorase act, Diaphorase inh)
O=C(NCCc1ccccc1)c1c(O)c2cccc3c2n(c1=O)CC3	none
CCN(CCn1cccn1)C(=O)c1ccc2nc(Cc3ccc(OC)cc3)oc2c1	none (no result: Diaphorase act, Diaphorase inh)
CN(C(=O)CC1C(=O)NCCN1Cc1cccc(C(F)(F)F)c1)C1CCOCC1 (stereo not given)	none (no result: Diaphorase act, Diaphorase inh)
CCCCC(=O)NC(=O)NC(c1ccccc1)c1ccccc1	CTSL1 counter 32.6 (no result: Diaphorase act, Diaphorase inh)
Cc1cc2nc(-c3cccc(NC(=O)c4ccc(Br)o4)c3C)oc2cc1C	CTSL1 counter 18.0
O=C(NCc1ccco1)c1ccc(COc2ccccc2[N+](=O)[O-])o1	none (no result: Diaphorase act, Diaphorase inh)
CCN=C1S/C(=C/c2ccc(-c3ccc(F)cc3)o2)C(=O)N1CC	CTSL1 counter 17.7 (no result: Diaphorase act, Diaphorase inh)
Cc1ccsc1-c1nc(-c2ccccc2)c(-c2ccccc2)[nH]1	CTSL1 counter 18.6
CC(=O)c1c(NC(=O)c2ccccc2)[nH]c(-c2ccccc2)nc1=S	Diaphorase inh 67.3
